Data set [1] deals with Liver microsome. In words: Effect on mitochondrial transmembrane potential in Wistar Han rat liver mitochondria energized with succinate assessed as ADP depolarization at 0.667 ug/mg of protein (reference value: 34.7 +/- 1.4 mV). It counts as functional.
In data set [2] the test system is Liver microsome. The data set can be described thus: Effect on mitochondrial transmembrane potential in Wistar Han rat liver mitochondria energized with succinate assessed as mitochondrial transmembrane electropotential at 1.333 ug/mg of protein (reference value: 216.0 +/- 7.4 mV). Type of data set: functional. The essentials:
(§1)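 Isolated male Wistar rat liver mitochondria (1.5 mg protein) in 125 mM sucrose, 65 mM KCl, 5 mM KH2PO4, 2.5 mM MgCl2, 5 mM HEPES pH 7.4, 30°C, with 3 μM TPP+. Compound added for 1 min, then 10 mM succinate plus 3 μM rotenone. State 3 started with ADP (83.3 nmol/mg protein). ΔΨ read with a TPP+-selective electrode and calculated by the Kamo equation without binding correction.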

Data set [3] deals with Liver microsome. In words: Effect on mitochondrial transmembrane potential in Wistar Han rat liver mitochondria energized with succinate assessed as mitochondrial transmembrane electropotential at 0.667 ug/mg of protein (reference value: 216.0 +/- 7.4 mV). It counts as functional. Put shortly:
as §1

Data set [4] concerns Liver microsome. In words: Effect on mitochondrial transmembrane potential in Wistar Han rat liver mitochondria energized with succinate assessed as mitochondrial transmembrane electropotential at 0.06 ug/mg of protein (reference value: 216.0 +/- 7.4 mV). It counts as functional.
Data set [5] has as its system Liver microsome. The data set can be described thus: Effect on mitochondrial transmembrane potential in Wistar Han rat liver mitochondria energized with succinate assessed as time duration of lag phase at 0.067 ug/mg of protein (reference value: 82.8 +/- 23.5 sec). Type of data set: functional. The essentials:
as §1

For data set [6], the system named is Liver microsome. In words: Effect on mitochondrial transmembrane potential in Wistar Han rat liver mitochondria energized with succinate assessed as ADP depolarization at 1.333 ug/mg of protein (reference value: 25.3 +/- 2.1 mV). It counts as functional.
Another data set deals with Hs-578T. The data set can be described thus: Cytotoxicity against human Hs578T cells assessed as decrease in live cells at 1 ug/ml for 24 to 48 hrs by flow cytometry. Type of data set: functional. Put shortly:
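Hs578T seeded at 2.5×10^4 cells/ml, exposed to 1 μg/ml or DMSO for 24 and 48 h. Cells trypsinized and resuspended in HEPES-buffered saline with 15 mM glucose. Stained 15 min at 37°C with 1 μM ethidium homodimer and 0.1 μM calcein-AM. Green (calcein) and red (ethidium homodimer) signals read by flow cytometry. Mean ± SEM, 6 experiments.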

In data set [7] the test system is Liver microsome. The data set can be described thus: Effect on mitochondrial transmembrane potential in Wistar Han rat liver mitochondria energized with succinate assessed as mitochondrial transmembrane electropotential at 0.667 ug/mg of protein (reference value: 204.2 +/- 5.6 mV). It counts as functional.
For data set [8], the system named is Liver microsome. In words: Effect on mitochondrial transmembrane potential in Wistar Han rat liver mitochondria energized with succinate assessed as ADP depolarization at 0.067 ug/mg of protein (reference value: 25.3 +/- 2.1 mV). Type of data set: functional.
Data set [9] in a line: Induction of apoptosis in human MCF12A cells assessed as distribution of mitochondrial polarization and morphology at 0.25 ug/ml after 6 hrs by confocal microscopy. Type of data set: cell-based. To be noted: mcf-12a. The essentials:
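Cells were seeded on glass coverslips and left to attach for 24 h. They were then exposed to vehicle or 0.25 μg/ml compound for 6 h. For the last 30 min they were loaded with 100 nM TMRM in saline buffer with 15 mM glucose, and the probe was kept present during imaging. Mitochondrial polarization and morphology were imaged by fluorescence microscopy, and the TMRM fluorescence standard deviation was quantified. Four independent preparations, mean ± SEM.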

For data set [10], the system named is Liver microsome. The data set can be described thus: Effect on mitochondrial transmembrane potential in Wistar Han rat liver mitochondria energized with succinate assessed as mitochondrial transmembrane electropotential at 0.133 ug/mg of protein (reference value: 204.2 +/- 5.6 mV). It counts as functional.
In data set [11] the test system is Liver microsome. The data set can be described thus: Effect on mitochondrial transmembrane potential in Wistar Han rat liver mitochondria energized with succinate assessed as mitochondrial transmembrane electropotential at 0.333 ug/mg of protein (reference value: 204.2 +/- 5.6 mV). It counts as functional.
In data set [12] the test system is Liver microsome. The data set can be described thus: Effect on mitochondrial transmembrane potential in Wistar Han rat liver mitochondria energized with succinate assessed as time duration of lag phase at 1.333 ug/mg of protein Rvb = 46.7 +/- 3.9 sec). Type of data set: functional. The essentials: as §1
Data set [13] relates to Liver microsome. The data set can be described thus: Effect on mitochondrial transmembrane potential in Wistar Han rat liver mitochondria energized with succinate assessed as ADP depolarization at 1.333 ug/mg of protein (reference value: 34.6 +/- 1.9 mV). Type of data set: functional.
Data set [14] relates to Liver microsome. The data set can be described thus: Effect on mitochondrial transmembrane potential in Wistar Han rat liver mitochondria energized with succinate assessed as ADP depolarization at 0.133 ug/mg of protein (reference value: 34.6 +/- 1.9 mV). It counts as functional.
In data set [15] the test system is Liver microsome. The data set can be described thus: Effect on mitochondrial transmembrane potential in Wistar Han rat liver mitochondria energized with succinate assessed as ADP depolarization at 0.667 ug/mg of protein (reference value: 34.6 +/- 1.9 mV). It counts as functional.
The subject of data set [16] is Liver microsome. The data set can be described thus: Effect on mitochondrial transmembrane potential in Wistar Han rat liver mitochondria energized with succinate assessed as mitochondrial transmembrane electropotential at 0.133 ug/mg of protein (reference value: 220.6 +/- 2.5 mV). It counts as functional.
The subject of data set [17] is Liver microsome. In words: Effect on mitochondrial transmembrane potential in Wistar Han rat liver mitochondria energized with succinate assessed as mitochondrial transmembrane electropotential at 0.667 ug/mg of protein (reference value: 198.0 +/- 5.6 mV). Type of data set: functional.
Data set [18] concerns Liver mitochondria (Rattus norvegicus). In words: Effect on mitochondrial transmembrane potential in Wistar Han rat liver mitochondria energized with succinate assessed as time duration of lag phase at 1.333 ug/mg of protein (reference value: 40.5 +/- 4.5 sec).
The subject of data set [19] is Liver microsome. In words: Effect on mitochondrial transmembrane potential in Wistar Han rat liver mitochondria energized with succinate assessed as ADP depolarization at 0.133 ug/mg of protein (reference value: 23.9 +/- 3.3 mV). Type of data set: functional.
Data set [20] relates to Liver microsome. The data set can be described thus: Effect on mitochondrial transmembrane potential in Wistar Han rat liver mitochondria energized with succinate assessed as mitochondrial transmembrane electropotential at 0.133 ug/mg of protein (reference value: 198.0 +/- 5.6 mV). It counts as functional.
Data set [21] has as its system Liver microsome. In words: Effect on mitochondrial transmembrane potential in Wistar Han rat liver mitochondria energized with succinate assessed as ADP depolarization at 0.333 ug/mg of protein (reference value: 23.9 +/- 3.3 mV). Type of data set: functional.
Data set [22] concerns Liver microsome. The data set can be described thus: Effect on mitochondrial transmembrane potential in Wistar Han rat liver mitochondria energized with succinate assessed as mitochondrial transmembrane electropotential at 1.333 ug/mg of protein (reference value: 198.0 +/- 5.6 mV). It counts as functional. Put shortly:
as §1

For data set [23], the system named is Liver mitochondria (Rattus norvegicus). In words: Effect on mitochondrial transmembrane potential in Wistar Han rat liver mitochondria energized with succinate assessed as time duration of lag phase at 0.667 ug/mg of protein (reference value: 40.5 +/- 4.5 sec).
Data set [24] has the same test system. In words: Effect on mitochondrial transmembrane potential in Wistar Han rat liver mitochondria energized with succinate assessed as time duration of lag phase at 0.333 ug/mg of protein (reference value: 40.5 +/- 4.5 sec).

The source made the active and inactive calls. No cut-off for these calls is given here.

As to `C=C(C)[C@@H]1CC[C@]2(COC(=O)C[n+]3ccc(N(C)C)cc3)CC[C@]3(C)[C@H](CC[C@@H]4[C@@]5(C)CC[C@H](OC(=O)C[n+]6ccc(N(C)C)cc6)C(C)(C)[C@@H]5CC[C@]43C)[C@@H]12.[Cl-].[Cl-]`, the Activity in the data set with Liver microsome [1] worked out at 28.6 mV; in the data set with Liver microsome [2], 201 mV; in the data set with Liver microsome [3], 206 mV; in the data set with Liver microsome [4] it was 209 mV. Further, the TIME in the data set with Liver microsome [5] was 0.0219 h.

With `C=C(C)[C@@H]1CC[C@]2(COC(=O)CC[n+]3ccc(N(C)C)cc3)CC[C@]3(C)[C@H](CC[C@@H]4[C@@]5(C)CC[C@H](OC(=O)CC[n+]6ccc(N(C)C)cc6)C(C)(C)[C@@H]5CC[C@]43C)[C@@H]12.[Cl-].[Cl-]`, the Activity in the data set with Liver microsome [6] is 20.3 mV; in the data set on Liver microsome [7] it was 205 mV; with Liver microsome [8], 24.7 mV; in data set [9], “Non-toxic”; in the data set with Liver microsome [10], 206 mV; in the data set on Liver microsome [11] it was 204 mV. Moreover, the inhibition result in the data set on Hs-578T was “Active”.

In the case of `C=C(C)[C@@H]1CC[C@]2(COC(=O)C[N+](C)(C)C(C)C)CC[C@]3(C)[C@H](CC[C@@H]4[C@@]5(C)CC[C@H](OC(=O)C[N+](C)(C)C(C)C)C(C)(C)[C@@H]5CC[C@]43C)[C@@H]12.[Cl-].[Cl-]`, the TIME in the data set with Liver microsome [12] came out at 0.0144 h. Further, the Activity in the data set on Liver microsome [13] came to 19.8 mV; with Liver microsome [14], 30.3 mV; in the data set on Liver microsome [15] it was 21.9 mV; in the data set on Liver microsome [16], 217 mV.

For the molecule `C=C(C)[C@@H]1CC[C@]2(COC(=O)C(CC)[n+]3ccc(N(C)C)cc3)CC[C@]3(C)[C@H](CC[C@@H]4[C@@]5(C)CC[C@H](OC(=O)C(CC)[n+]6ccc(N(C)C)cc6)C(C)(C)[C@@H]5CC[C@]43C)[C@@H]12` (stereo not given in full), the Activity with Liver microsome [17] is 193 mV; with Liver microsome [19] it was 23.2 mV; with Liver microsome [20], 197 mV; with Liver microsome [21], 23.2 mV; in the data set with Liver microsome [22], 190 mV. Besides, the TIME in data set [18] was found to be 0.0136 h; in [23] it was 0.0117 h; in data set [24] it was 0.0121 h.

(Values after ChEMBL document CHEMBL3351723, “New derivatives of lupane triterpenoids disturb breast cancer mitochondria and induce cell death” (Bioorg Med Chem, 2014).)
